Screening results (PubChem)
Hits are enriched below; roughly 5.2% of the tested compounds scored in any of these assays.
HCV NS3 hel inh: inhibitors of HCV NS3 helicase, primary screen, biochemical, Cy5 molecular beacon fluorescence. NS3 helicase DNA unwinding. inhibition, % at 10.9 µM. 0.56% of 290,000 active;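 active means inhibition above the mean of all tested compounds plus 3 SD, set per campaign, cut at about 35% in these data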;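 further: 0% = DMSO wells and 100% = thioflavine S control wells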
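Material: hepatitis C virus NS3 helicase domain fragment enzyme; measured by: Cy5 fluorescence, 0 and 60 min reads; control set: DMSO and thioflavine S; incubation: 60 min unwinding reaction at 25 °C after ATP addition; read-out basis: % inhibition from 60/0 min fluorescence ratio, DMSO 0%, thioflavine S 100%; repeats: singlicate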
ALR inh: inhibitors of human ALR sulfhydryl oxidase, primary screen, biochemical, H2O2 detection, HRP-luminol luminescence, single point | purified ALR, DTT oxidation | 3.8% of 290,000 active | AID 485317, 2010 | inhibition, % (test concentration not listed);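 active means mean replicate inhibition above about 79%, with every replicate also reaching it, limit read from the data; inconclusive means only one of the two criteria met; inactive means mean below limit and not every replicate reaching it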
Target sequence (P55789 whole entry, looked up): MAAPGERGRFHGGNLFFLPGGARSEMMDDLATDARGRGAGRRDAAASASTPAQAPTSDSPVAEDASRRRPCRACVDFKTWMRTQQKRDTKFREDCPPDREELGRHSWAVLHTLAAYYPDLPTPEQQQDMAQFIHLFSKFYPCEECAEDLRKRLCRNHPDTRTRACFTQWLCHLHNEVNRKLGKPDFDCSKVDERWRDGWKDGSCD
M18AAP inhibitor: PfM18AAP inhibitors, malaria aminopeptidase, primary screen, biochemical, QFRET, recombinant enzyme; M18 aspartyl aminopeptidase (Plasmodium falciparum 3D7); H-Glu-NHMec fluorogenic cleavage; inhibition, % at 7.35 µM; 1.2% of 290,000 active; AID 1822, 2009;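 active means inhibition above the campaign mean inhibition over all tested compounds plus 3 SD, cut at about 28% in these data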;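 further: 0% = plate median of test compound wells and 100% = 2 mM ZnCl2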
ZTA DNA inh: ZTA (EBV) inhibition in EBNA-1 counter-screen; P03206; inhibition, % at 11 µM; 0.15% of 320,000 active; ZTA-DNA binding, fluorescence polarization; in the data active means inhibition above about 33%
Target sequence (P03206 whole entry, looked up): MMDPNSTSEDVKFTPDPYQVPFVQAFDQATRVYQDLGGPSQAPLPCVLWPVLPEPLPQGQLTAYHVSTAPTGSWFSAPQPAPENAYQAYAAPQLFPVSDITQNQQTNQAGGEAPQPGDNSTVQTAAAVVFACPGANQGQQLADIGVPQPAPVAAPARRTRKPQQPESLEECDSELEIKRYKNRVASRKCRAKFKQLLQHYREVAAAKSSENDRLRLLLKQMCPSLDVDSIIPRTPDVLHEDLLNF
EBNA-1 inh: EBNA-1 DNA-binding inhibitors, primary screen, biochemical, fluorescence polarization; inhibition, % at 14.8 µM; 0.34% of 300,000 active; in the data active means inhibition above about 28%
HCV core dimer: inhibitors of HCV core protein dimerization, primary screen, biochemical, TR-FRET, high-throughput. TR-FRET GST/Flag-core106 dimerization, 1536-well. inhibition, % at 5 µM. 0.33% of 300,000 active. AID 1899, 2009;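 active means inhibition above the mean of all tested compounds plus 3 SD, set per screening campaign, cut at about 45% in these data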
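System: GST/Flag-tagged HCV core106 proteins. Incubation: compound-protein-antibody incubation 4 h at 22.5 °C. Technique: HTRF with 340 nm excitation, 617/671 nm emission. Medium: KF-containing HEPES buffer, pH 7.45, DTT, CHAPS, BSA. Read-out: inhibition (%) from 671 over 617 nm ratio. Also added: Eu(K)-anti-GST 90 ng/mL plus XL665-anti-Flag 1 µg/mL.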
Numbers without * were called inactive; ? = inconclusive; . = not tested or not shown.

SMILES | HCV NS3 hel inh | ALR inh | M18AAP inhibitor | ZTA DNA inh | EBNA-1 inh | HCV core dimer
CCCc1ccc(S(=O)(=O)N(C)S(=O)(=O)c2ccc(F)cc2)cc1 | -1 | 2 | -3 | -1 | -3 | 0
O=C(CSCc1ccccc1Cl)N/N=C/c1ccco1 | -5 | -3 | 0 | 8 | -12 | 0
CS(=O)(=O)Nc1cccc(C2=NN(C(=O)c3ccc(F)cc3)C(c3cccs3)C2)c1 (stereo not drawn) | -2 | 0 | 1 | -4 | 8 | 0
COC(=O)c1nnn(-c2nonc2N)c1CN1CCc2ccccc21 | -7 | 98* | 10 | -1 | -5 | 7
CCc1nc(SCC(=O)NNC(=O)c2ccc(OC)cc2)c2ccccc2n1 | -3 | -4 | 2 | 5 | 9 | 9
N#CC(C#N)=C1NC2(CCCCC2)Cc2ccccc21 | 1 | -8 | 5 | 7 | 8 | 3
CCN(CC(=O)Nc1ccc(NC(C)=O)cc1)C(=O)Cc1ccc(S(=O)(=O)N2CCOCC2)s1 | . | -4 | . | -13 | -4 | -1
O=C(c1cccc(F)c1)N1CCN=C1SCc1cccnc1 | 16 | 100* | 9 | -7 | 3 | 6
COCc1ccc(C(=O)N2CCCC(Nc3ccc(C(C)C)cc3)C2)o1 (stereo not drawn) | 2 | 93* | 17 | 6 | 9 | -6
c1ccc(Nc2c(-c3ccco3)nc3ccccn23)cc1 | 3 | 98* | 1 | -5 | 2 | -16
COC(=O)c1[nH]c2ccc(C)cc2c1NS(=O)(=O)c1ccc(F)cc1 | -1 | 79* | 2 | 11 | 9 | 2
COc1ccc(-c2[nH]c(-c3ccccc3)nc2SCC(=O)Nc2nccs2)cc1 | -7 | 98* | 3 | -5 | 6 | -15
CSCCC(NC(=O)c1ccccc1Br)C(=O)NCC(c1ccco1)N1CCCCC1 (stereo not drawn) | . | -1 | . | 0 | -1 | -4
CCN(CC)c1ccc(-n2c(O)c(C=C3N=c4ccccc4=N3)sc2=S)cc1 | 3 | -11 | 0 | 17 | 4 | 0
CN(C)c1ccc(N=Nc2ccc(S(N)(=O)=O)cc2)cc1 | 2 | -14 | 1 | 5 | 0 | -34
CCOC(=O)CC(=O)CSCC(=O)Nc1ccc(C)cc1 | -1 | 100* | 17 | -9 | -14 | 2
Cn1cccc1C(=O)OCc1cc(-c2ccco2)on1 | . | -2 | . | 9 | . | .
O=S(=O)(CCSc1nc2ccccc2s1)c1nc2ccccc2s1 | -5 | 7 | 5 | -11 | -4 | 4
N#Cc1cnn2cc(-c3ncc(C(F)(F)F)cc3Cl)cnc12 | 0 | 85* | -7 | 7 | 12 | 0
Oc1ccc(Nc2nc(Cl)nc(NCc3ccco3)n2)cc1 | 9 | 99* | -10 | 0 | 8 | 4
COc1cc(/C=N/Nc2nc3ccccc3[nH]c2=O)ccc1O | 5 | 99* | 0 | -8 | 0 | -24
O=C(CNC(=O)c1ccco1)OCc1ccccc1F | . | -1 | . | . | . | .
O=C(NCCOc1ccccc1F)c1ccc2c(=O)n3c(nc2c1)CCC3 | . | 15 | . | 8 | . | .
COc1ccc2nc(SCC(=O)N(C)CC(=O)Nc3ccc(F)cc3)[nH]c2c1 | . | 0 | . | -1 | -3 | -1
Nc1c(C(=O)N2CCCCC2)sc(=S)n1-c1ccccc1 | 2 | 99* | -34 | -6 | -4 | 5
SMILES | HCV NS3 hel inh | ALR inh | M18AAP inhibitor | ZTA DNA inh | EBNA-1 inh | HCV core dimer
Cc1ccc(C)c(-c2nc3cc(N)ccc3o2)c1 | 0 | 99* | 1 | 9 | -8 | -1
Cc1ccc(Oc2nc3ccccn3c(=O)c2/C=C(\C#N)C(=O)NC2CCS(=O)(=O)C2)c(C)c1 (stereo not drawn) | -4 | 84* | 2 | 7 | -2 | 8
O=[N+]([O-])c1ccc(-[n+]2nc(-c3ccccc3)nn2-c2ccccc2)cc1 | 4 | -48 | 1 | -2 | -10 | 3
CCn1c(-c2csc3c2CCCC3)n[nH]c1=S | 7 | 91* | 22 | 2 | 12 | 3
O=C1CCCC2=C1C(c1ccc(O)c(O)c1)c1c(ccc3ncccc13)N2 (stereo not drawn) | 26 | 100* | 77* | 5 | -11 | 10
Cc1nc(SCC(=O)Nc2ccccc2Cl)oc1C | -7 | 99* | -3 | -2 | 4 | -1
Cc1ccc(N2C(=O)/C(=C/c3ccco3)SC2=S)cc1 | 10 | 6 | 6 | -6 | 10 | 15
O=C(O)/C=C/C(=O)Nc1cccnc1 | 16 | -5 | 12 | 16 | 10 | -1
CCC1(C)OC(=O)NN(c2ccc(C)cc2)C1(C)O (stereo not drawn) | 5 | 95* | 2 | -6 | 12 | -8
COc1cccc2sc(Nc3nnc(-c4ccccc4Cl)o3)nc12 | 3 | 86* | -2 | 2 | -3 | -2
CCN=C1NN=C(c2cc(C)n(Cc3ccco3)c2C)CS1 | 29 | 0 | 15 | -4 | -4 | 48*
COc1ccc(C(=O)COC(=O)C(CCSC)NC(=O)COc2ccccc2)cc1 (stereo not drawn) | . | 1 | . | -6 | 2 | 3
COc1cc(CNc2ccc(N3CCCC3)cc2)ccc1OCc1ccccc1F | 7 | 20 | 6 | 79* | 65* | -1
COc1ccccc1-c1cc(C(F)(F)F)nc(S(=O)(=O)CCCC(=O)N2CCCCC2C)n1 (stereo not drawn) | -2 | 98* | -1 | 14 | 1 | 1
COc1ccc(NC(=O)CCCn2cnc3ccccc3c2=O)cc1 | 5 | . | 8 | 3 | -4 | -6
Cc1csc(SCCn2c(N3CCN(c4ccccc4)CC3)nc3c2c(=O)[nH]c(=O)n3C)n1 | 0 | 98* | -10 | 10 | 8 | 4
CCCCNC(=O)CC1N=C2c3ccccc3N=C(SCC(=O)Nc3cccc(C)c3)N2C1=O (stereo not drawn) | 3 | 98* | -11 | -8 | -1 | 7
OCCN1CCN(CCCN2c3ccccc3Sc3ccc(Cl)cc32)CC1 | -79 | 99* | 18 | -4 | 0 | -19
Cc1ccc(CN2CCSCC2)cc1 | 10 | 1 | 3 | -5 | 3 | -10
